{
  "source": "paper PMC11261800",
  "about": "(Heliyon, 2024)",
  "tested_on": "HFF-1 cells",
  "assay": "SA-β-gal activity in D-gal-induced premature aging of HFF-1 cells",
  "assay_type": "cell-based, human",
  "conditions": "500 μg/mL",
  "outline": "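HFF-1 fibroblasts were seeded at 2 × 10^4 cells/well and cultured for 24 h. Growth medium was replaced for 72 h with test sample solution containing D-gal at 20 mg/mL final. SA-β-gal activity was detected by X-gal staining, and blue positive cells were viewed by microscopy and counted against the D-gal-injured and blank control groups.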",
  "data": [
    {"smiles": "N[C@@H](CCC(=O)N[C@@H](CS)C(=O)NCC(=O)O)C(=O)O", "note": "[GSH]", "values": [
      {"measurement": "decrease of SA-β-gal positive staining rate compared with the D-gal group", "result": 50.61, "unit": "%"}
    ]}
  ]
}
